Test results taken from ChEMBL document CHEMBL1152607, “Tetraiodobenzimidazoles are potent inhibitors of protein kinase CK2” (Bioorg Med Chem, 2009).
The source made the active and inactive calls. The calls are words filed in the database; no cut-off is given here.

Columns and labels:
[1] = Inhibition of rat liver Casein kinase 2
Method in brief: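 Ki from Lineweaver–Burk plots: peptide fixed, ATP increasing, with or without several inhibitor concentrations. Alternatively derived from IC50 via the Cheng–Prusoff relationship.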

Rattus norvegicus = species on record: Rattus norvegicus; assay: (§1) Noncompetitive inhibition of rat liver Casein kinase 2 using 80 uM ATP and increasing phosphoacceptor substrate by Lineweaver-Burke plot
[2] = as §1

Row | Structure (SMILES) | Ki [1] [nM] | further results
1 | CCc1nc2c(I)c(I)c(I)c(I)c2[nH]1 | 19 | –
2 | Clc1c(I)c(I)c2[nH]cnc2c1I | 160 | –
3 | O=C(O)CSc1nc2c(Br)c(Br)c(Br)c(Br)c2[nH]1 | 120 | –
4 | Cc1nc2c(I)c(Cl)c(Cl)c(I)c2[nH]1 | 330 | –
5 | Brc1nc2c(Br)c(Br)c(Br)c(Br)c2[nH]1 | 370 | –
6 | Clc1c(Cl)c(I)c2[nH]cnc2c1I | 460 | –
7 | OCCNc1nc2c(Br)c(Br)c(Br)c(Br)c2[nH]1 | 140 | –
8 | Clc1c(I)c(Cl)c2nc[nH]c2c1I | 590 | –
9 | Ic1c(I)c(I)c2[nH]cnc2c1I | 23 | Activity (Rattus norvegicus): Active
10 | NNC(=O)Cn1cnc2c(I)c(I)c(I)c(I)c21 | 160 | –
11 | Clc1nc2c(I)c(I)c(I)c(I)c2[nH]1 | 120 | –
12 | Brc1c(I)c(Br)c2nc[nH]c2c1I | 75 | –
13 | FC(F)(F)c1nc2c(Br)c(Br)c(Br)c(Br)c2[nH]1 | 370 | –
14 | FC(F)(F)c1nc2c(I)c(I)c(I)c(I)c2[nH]1 | 120 | –
15 | CNC(=O)Cn1cnc2c(I)c(I)c(I)c(I)c21 | 180 | –
16 | OCCNc1nc2c(I)c(I)c(I)c(I)c2[nH]1 | 27 | –
17 | S=c1[nH]c2c(I)c(I)c(I)c(I)c2[nH]1 | 50 | –
18 | Brc1c(Br)c(Br)c2[nH]cnc2c1Br | 300 | –

Row | Structure (SMILES) | Ki [1] [nM] | further results
19 | CNC(=O)Cn1cnc2c(Br)c(Br)c(Br)c(Br)c21 | 1910 | –
20 | Brc1c(I)c(I)c2[nH]cnc2c1I | 100 | –
21 | FC(F)(F)C(F)(F)c1nc2c(I)c(I)c(I)c(I)c2[nH]1 | 70 | –
22 | O=C(O)Cn1cnc2c(I)c(I)c(I)c(I)c21 | 140 | –
23 | NC(=O)Cn1cnc2c(Br)c(Br)c(Br)c(Br)c21 | 1450 | –
24 | O=c1[nH]c2c(Br)c(Br)c(Br)c(Br)c2[nH]1 | 180 | –
25 | O=C(O)CSc1nc2c(I)c(I)c(I)c(I)c2[nH]1 | 54 | –
26 | O=c1[nH]c2c(I)c(I)c(I)c(I)c2[nH]1 | 50 | –
27 | Cc1nc2c(I)c(I)c(I)c(I)c2[nH]1 | 24 | –
28 | Clc1c(Cl)c(Cl)c2[nH]cnc2c1Cl | – | Ki [2]: 21000 nM
29 | Clc1nc2c(Br)c(Br)c(Br)c(Br)c2[nH]1 | 250 | –
30 | Brc1nc2c(I)c(I)c(I)c(I)c2[nH]1 | 90 | –
31 | NC(=O)Cn1cnc2c(I)c(I)c(I)c(I)c21 | 130 | –
32 | O=C(O)Cn1cnc2c(Br)c(Br)c(Br)c(Br)c21 | 1340 | –
33 | NNC(=O)Cn1cnc2c(Br)c(Br)c(Br)c(Br)c21 | 1510 | –
34 | S=c1[nH]c2c(Br)c(Br)c(Br)c(Br)c2[nH]1 | 200 | –
35 | FC(F)(F)C(F)(F)c1nc2c(Br)c(Br)c(Br)c(Br)c2[nH]1 | 200 | –
